Screening results as filed in PubChem BioAssay.
b-catenin transl: modulators of beta-catenin nuclear translocation, primary screen, imaging, HeLa cells, immunofluorescence, high-content. 190,000 tested, 0.3% active. nuclear translocation activity, % at 5 µM;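 active = nuclear translocation activity above 50% at 5 µM, with a well cell count of 50 or more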;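 note: per-cell ratio of nuclear to cytoplasmic median beta-catenin stain intensity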
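System: HeLa cells, endogenous beta-catenin; compound dosing: 5 µM primary single dose, 0.1% DMSO, 0.02–20 µM confirmation series; incubation: 24 h compound exposure at 37°C, 5% CO2; signal: beta-catenin immunofluorescence imaging with DAPI; evaluation: % activation, nuclear-to-cytoplasmic median beta-catenin signal ratio per cell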
Dynein transport: inhibitors of GR-EGFP nuclear translocation, primary screen, dynein cargo transport inhibitor project, imaging, high-content, 3617.4 mouse cells; test concentration mostly 20 µM; stimulated with dexamethasone, 1 µM; active compounds read low; z-score, hits read low; 220,000 tested, 0.47% active; AID 1381, 2008;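 active = plate z-score of nuclear minus cytoplasmic receptor signal below a set negative limit, without overly bright fluorescence or cell loss, cut at about -3.5 in these data, passing the limit was not always enough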;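 note: z-score of nuclear minus cytoplasmic ring GR-EGFP intensity difference per well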
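Schedule: 48 h induction, then 1 h compound, then 30 min agonist, 37 °C. Buffer or medium: tetracycline-free induction medium containing charcoal-stripped FBS. Reagent: 1.0 µM final dexamethasone stimulus. Evaluation: nuclear versus cytoplasmic GR-EGFP signal, averaged per well. Signal: high-content fluorescence imaging after fixation.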
Lmaj promast: Leishmania major promastigote growth inhibition, primary screen; Leishmania major promastigotes, resazurin fluorescence viability; inhibition, % at 10 µM; 200,000 tested, 9% active; in the data active = inhibition above about 50%;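 note: promastigotes grown with compound for 44 hours at 28 °C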
MT stabilizer: microtubule stabilizers in HeLa cells, primary screen, imaging, high-content imaging. HeLa tubulin immunostaining HCS, 24 h; share of cells brighter than vehicle mean+2SD. % tubulin-high responders, % at 10 µM. 200,000 tested, 0.83% active;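 active = plate Z-score above 3 for both tubulin-high and condensed-nucleus cell shares, with cell loss under 80%, at 10 µM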;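 note: anti alpha tubulin signal scored within the nucleus-defined area of each cell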
HSV replic up: enhancers of HSV replication in host cells, fold increase, host cell viability. HSV replication augmentation in cells. maximum fold increase. 220,000 tested, 0.005% active. AID 1956, 2009; in the data active = maximum fold increase above about 1.5; tested in PC3 cells
Each line names hits and unclear results; the compound was inactive in the other large screens. Shown are actives, neighbours in structure and some others; about 8.9% of the full set was active somewhere.

CC(C)c1ccc(NC(=S)NC2CCCCCC2)cc1	none
CCOC(=O)Cc1ccc(NS(=O)(=O)c2ccc(SC)cc2)cc1	none
CC1CCCN(C(=O)C2CCN(CCCc3ccccc3)CC2)C1 (stereo not given)	Lmaj promast 81
CC(C)Cn1c2c(c(=O)[nH]c1=O)C(C(F)(F)F)(C(F)(F)F)N=C(CCC1CCCCC1)N2	Lmaj promast 80
COc1cccc(/C=N/NC(=O)C(=O)Nc2ccccc2OC(F)(F)C(F)F)c1O	Lmaj promast 97
CCOC(=O)C(CSCC(=O)c1ccc(Cl)cc1Cl)NC(=O)OC(C)(C)C (stereo not given)	none
CCOC(=O)c1c(C)[nH]c(C)c1C(=O)CSc1nc2ccccc2n1CC	none
CN(CCc1ccccn1)c1ncnc2[nH]ncc12	none
O=[N+]([O-])c1ccc(-c2ccc(/C=N/Nc3nc(N4CCCC4)nc(N4CCCC4)n3)o2)cc1	MT stabilizer 35
CCc1ccc(CC2(O)CC(C)N(C)CC2C)cc1 (stereo not given)	none
O=C1C2C3c4ccccc4C(c4ccccc43)C2C(=O)N1c1cccnc1 (stereo not given)	Lmaj promast 51.4
O=S1(=O)N=C(N(CCO)/N=C/C=C/c2ccccc2)c2ccccc21	Lmaj promast 53 (no result: b-catenin transl)
CNS(=O)(=O)c1cnccc1N1CCN(c2cccc(Cl)c2)CC1	Lmaj promast 100
Cc1ccc(S(=O)(=O)c2cc3c(=O)n4cccc(C)c4nc3n(Cc3ccco3)c2=N)cc1C	none (no result: Dynein transport, Lmaj promast, MT stabilizer, HSV replic up)
COc1ccc(OC)c(CN2CCC(C(=O)N3CCN(c4ccccc4F)CC3)CC2)c1	none (no result: HSV replic up)
O=C(c1cccnc1)N1CCN(CCCc2ccccc2)CC1	Lmaj promast 80 (no result: HSV replic up)
Cn1c(O)c(N=Nc2ccc(F)cc2)c2ccccc21	none
CCCNC(=S)Nc1cccc(C(F)(F)F)c1	Lmaj promast 71
CC1CCCCC12NC(=O)N(CC(=O)NC(=O)Nc1ccc3c(c1)OCCO3)C2=O (stereo not given)	none
Cc1[nH]c(=S)[nH]c(=O)c1Cc1ccc(OCC(C)C)cc1	MT stabilizer 15
COc1ccc(C(=O)Nc2ccc(N3CCN(C(=O)c4ccccc4)CC3)cc2)cc1[N+](=O)[O-]	none
O=C(CCCCCNc1nc(=S)[nH]c2ccccc12)N1CCN(c2ccccn2)CC1	Lmaj promast 57
CCC(C)NC(=O)Cn1nc(C(F)(F)F)c2c1CCCC2 (stereo not given)	none
O=C(NCc1ccc2c(c1)OCO2)C(=O)NC1CCCCC1	none
COC(=O)C1=C(C)NC2=C(C(=O)CCC2)C1c1cn(Cc2ccc(Cl)cc2Cl)nc1-c1ccccc1 (stereo not given)	Lmaj promast 56.8
O=C(CSc1nc2ccccc2c(=O)n1-c1ccccc1)NCc1ccco1	Lmaj promast 61
CCn1nnnc1-c1ccc(OC)c(S(=O)(=O)Nc2ccc(OC)cc2)c1	none (no result: b-catenin transl)
CC1CC(C)CN(S(=O)(=O)c2ccc(C(=O)Nc3nnc(-c4cccs4)o3)cc2)C1 (stereo not given)	Lmaj promast 99.7 (no result: HSV replic up)
Cc1cc(C(=O)N/N=C/c2ccco2)c2ccccc2n1	none
COc1ccccc1Nc1nc(N)nc(CN2CCc3ccccc3C2)n1	Lmaj promast 100
N#C/C(C(N)=O)=c1/ccc2c(c1)N1C3=C(CCCC3)CC3CCCCC31N=2 (stereo not given)	Lmaj promast 74
COc1ncnc2c1oc1nc(CC(C)C)c3c(c12)CCCC3	none
COc1ccc2[nH]c(=O)cc(C(=O)O)c2c1	none
CCc1cccc(Nc2cc(C)nc3ncnn23)c1	none (no result: HSV replic up)
CCN1CCN(C(=O)c2cc3c(-c4ccc(Cl)cc4)nn(C)c3s2)CC1	Lmaj promast 52
Cc1ccc(-c2noc(CCC(=O)NCCN3CCOCC3)n2)cc1	none
COc1ccc(C(=O)OC(C(=O)c2ccccc2)c2ccccc2)cc1 (stereo not given)	none
NC(=O)SCC(=O)Nc1ccc(Cl)c(Cl)c1	Lmaj promast 98.0
CC(C)(C)CC(C)(C)NCC(O)COc1c(F)cc(Br)cc1F (stereo not given)	Lmaj promast 100.5 (no result: b-catenin transl)
O=C(NCC1CCCO1)c1ccc(N2CCCCC2)nc1 (stereo not given)	none
CC(C)NC(=O)c1cc(C(=O)c2cc(Cl)ccc2O)coc1=N	none
Fc1ccc(Br)cc1C1C=C(c2cccnc2)Nc2ncnn21 (stereo not given)	MT stabilizer 18.2 (no result: b-catenin transl)
CN(C)CCCN(C(=O)c1cccs1)c1nc(-c2ccccc2)cs1	Lmaj promast 100
Cc1cc(OCC(=O)NCCCN(C)C)cc(C)c1Br	Lmaj promast 100
CC1CCCCC1NC(=O)/C(C#N)=C/c1ccc2c(c1)OCCO2 (stereo not given)	Lmaj promast 59 (no result: b-catenin transl)
COn1c(SCC(N)=O)nc2ccccc2c1=O	none
